Data set [1] can be described thus: Apparent permeability across bovine cornea assessed as lag time of permeation by UV-visible spectrophotometer. In kind it is ADME, tissue-based, Bos taurus. To be noted: cattle. In a few lines: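 Fresh bovine cornea, taken within 1 h of sacrifice with lens and iris removed, was mounted in a side-by-side perfusion cell. Donor held 7 mL of drug in 0.01 M methanolic phosphate buffer, pH 7. Receptor was sampled 1 mL every 15 min for 3 h and replaced with buffer pre-equilibrated at 37 °C. Drug was quantified by UV-vis absorbance. Lag time is the time to reach a steady concentration gradient across the membrane.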

In data set [2] the test system is Rattus norvegicus. Description: Antiinflammatory activity in Wistar albino rat assessed as reduction in formalin-induced paw edema volume at 40 mg/kg, po administered 30 mins prior to formalin challenge measured after 30 mins by plethysmography. In kind it is functional. Details: scale not given: the % may be the effect or the level left. In outline:
(§1)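 Wistar albino rats received the compound orally as a suspension in 1% carboxymethyl cellulose, 30 min before subplantar formalin (0.1 mL of 1% w/v). Paw volume was read by plethysmography at 30, 60, 90 and 120 min after formalin and expressed as % reduction of edema. Significance was tested by Student's t-test.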

The subject of data set [3] is Rattus norvegicus. Description: Antiinflammatory activity in Wistar albino rat assessed as reduction in formalin-induced paw edema volume at 40 mg/kg, po administered 30 mins prior to formalin challenge measured after 120 mins by plethysmography. The data set is classed as functional. Also noted: scale not given: the % may be the effect or the level left. In a few lines: as §1

Data set [4] deals with Rattus norvegicus. Briefly: Antiinflammatory activity in Wistar albino rat assessed as reduction in formalin-induced paw edema volume at 40 mg/kg, po administered 30 mins prior to formalin challenge measured after 90 mins by plethysmography. Also noted: scale not given: the % may be the effect or the level left. The data set is classed as functional. In outline: as §1
Data set [5] is described as follows: Acute toxicity in po dosed Wistar albino mouse assessed as mortality after 24 hrs by Karber's arithmetical method. Particulars: in vivo. In kind it is organism-based. In outline: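 Wistar albino mice of either sex, six per group; compounds given orally by gavage as suspension in 1% carboxymethyl cellulose at 100, 200, 400, 800 or 1000 mg/kg. Mortality recorded over 24 h; LD50 calculated by Karber's arithmetical method.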

Data set [6] relates to Mus musculus. Description: Analgesic activity in Wistar albino mouse assessed as protection against acetic acid-induced writhing at 40 mg/kg, po administered 30 mins prior to acetic acid challenge measured after 30 mins. The data set is classed as functional. In outline:
(§2)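 Wistar albino mice of either sex were dosed orally by gavage with a suspension in 1% carboxymethyl cellulose, 30 min before the writhing agent (0.6% v/v aqueous acetic acid, 1 mL/100 g). Writhings were counted over 30 min and expressed as percentage protection. Significance was tested by Student's t-test.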
In general terms: Writhing tests count abdominal constrictions after an irritant is injected.

In data set [7] the test system is Mus musculus. Briefly: Analgesic activity in Wistar albino mouse assessed as protection against acetic acid-induced writhing at 20 mg/kg, po administered 30 mins prior to acetic acid challenge measured after 30 mins. The data set is classed as functional. In a few lines: as §2
Data set [8] has as its system Rattus norvegicus. Description: Antiinflammatory activity in Wistar albino rat assessed as reduction in formalin-induced paw edema volume at 40 mg/kg, po administered 30 mins prior to formalin challenge measured after 60 mins by plethysmography. Also noted: scale not given: the % may be the effect or the level left. In kind it is functional. In a few lines:
as §1

Data set [9] has as its system Rattus norvegicus. Briefly: Antiinflammatory activity in Wistar albino rat assessed as reduction in formalin-induced paw edema volume at 200 mg/kg, po administered 30 mins prior to formalin challenge measured after 90 mins by plethysmography. The data set is classed as functional. Details: scale not given: the % may be the effect or the level left. In a few lines:
as §1

The subject of data set [10] is Mus musculus. Description: Analgesic activity in Wistar albino mouse assessed as protection against acetic acid-induced writhing at 100 mg/kg, po administered 30 mins prior to acetic acid challenge measured after 30 mins. The data set is classed as functional. In outline: as §2
Data set [11] deals with Rattus norvegicus. Briefly: Antiinflammatory activity in Wistar albino rat assessed as reduction in formalin-induced paw edema volume at 200 mg/kg, po administered 30 mins prior to formalin challenge measured after 120 mins by plethysmography. In kind it is functional. Also noted: scale not given: the % may be the effect or the level left. In outline:
as §1

Data set [12] deals with Mus musculus. Briefly: Analgesic activity in Wistar albino mouse assessed as protection against acetic acid-induced writhing at 200 mg/kg, po administered 30 mins prior to acetic acid challenge measured after 30 mins. In kind it is functional. In outline:
as §2

The test system of data set [13] is Rattus norvegicus. Briefly: Antiinflammatory activity in Wistar albino rat assessed as reduction in formalin-induced paw edema volume at 200 mg/kg, po administered 30 mins prior to formalin challenge measured after 30 mins by plethysmography. The data set is classed as functional. Also noted: scale not given: the % may be the effect or the level left. In outline:
as §1

In data set [14] the test system is Rattus norvegicus. Briefly: Antiinflammatory activity in Wistar albino rat assessed as reduction in formalin-induced paw edema volume at 200 mg/kg, po administered 30 mins prior to formalin challenge measured after 60 mins by plethysmography. Details: scale not given: the % may be the effect or the level left. The data set is classed as functional. In outline:
as §1

Data set [15] concerns Rattus norvegicus. Description: Antiinflammatory activity in Wistar albino rat assessed as reduction in formalin-induced paw edema volume at 50 mg/kg, po administered 30 mins prior to formalin challenge measured after 30 mins by plethysmography. In kind it is functional. Also noted: scale not given: the % may be the effect or the level left. In outline: (§3)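 Standard-drug arm, given orally to Wistar albino rats 30 min before subplantar formalin (0.1 mL of 1% w/v). Paw volumes were measured by plethysmography at 30, 60, 90 and 120 min post-formalin and expressed as % reduction of edema.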

For data set [16], the system named is Rattus norvegicus. Briefly: Antiinflammatory activity in Wistar albino rat assessed as reduction in formalin-induced paw edema volume at 50 mg/kg, po administered 30 mins prior to formalin challenge measured after 90 mins by plethysmography. Also noted: scale not given: the % may be the effect or the level left. In kind it is functional. In a few lines:
as §3

Data set [17] relates to Rattus norvegicus. Description: Antiinflammatory activity in Wistar albino rat assessed as reduction in formalin-induced paw edema volume at 50 mg/kg, po administered 30 mins prior to formalin challenge measured after 120 mins by plethysmography. Details: scale not given: the % may be the effect or the level left. The data set is classed as functional. In a few lines:
as §3

Data set [18] relates to Rattus norvegicus. Description: Antiinflammatory activity in Wistar albino rat assessed as reduction in formalin-induced paw edema volume at 50 mg/kg, po administered 30 mins prior to formalin challenge measured after 60 mins by plethysmography. In kind it is functional. Also noted: scale not given: the % may be the effect or the level left. In a few lines: as §3

Consider `Cc1nc2ccccc2[nH]1`, for which, in data set [1], the Tlag is 11.68 min.

Regarding `C(=C\c1nc2ccccc2[nH]1)/c1ccccc1`, the Tlag in [1] is listed as 9.57 min.

The term LD50 denotes the dose expected to kill half of the subjects tested. For the compound `C(=C\c1nc2ccccc2n1CN1CCCCC1)/c1ccccc1`, the Activity in the data set with Rattus norvegicus [2] was 48%; in the data set with Rattus norvegicus [3], 62%; in the data set with Rattus norvegicus [4] it was 59%; in the data set with Mus musculus [6] it was 43.8%; in the data set on Mus musculus [7], 29.56%; with Rattus norvegicus [8], 56%. In data set [5], the LD50 at 24 h turned out to be 180 mg/kg. Besides, the Tlag in data set [1] came to 4.51 min.

For `CN(C)Cn1cnc2ccccc21`, the Activity in the data set on Rattus norvegicus [9] turned out to be 64%; with Mus musculus [10], 25.87%; with Rattus norvegicus [11], 53%; with Mus musculus [12], 31.4%; in the data set with Rattus norvegicus [13], 48%; in the data set on Rattus norvegicus [14] it was 51%. The LD50 at 24 h in data set [5] is more than 1000 mg/kg. Further, in [1], the Tlag was 15.31 min.

As for `CCN(CC)Cn1c(/C=C/c2ccccc2)nc2ccccc21`, the Activity came to 20% in the data set on Rattus norvegicus [2]; 56% with Rattus norvegicus [3]; 51% in the data set with Rattus norvegicus [4]; 47.49% with Mus musculus [6]; 32.2% with Mus musculus [7]; 50% with Rattus norvegicus [8]. In [5], the LD50 at 24 h amounted to 175 mg/kg. Moreover, in [1], the Tlag stood at 4.9 min.

As for `CCN(CC)Cn1cnc2ccccc21`, the Activity in the data set on Rattus norvegicus [9] stood at 63%; in the data set with Mus musculus [10], 11.35%; in the data set with Rattus norvegicus [11] it was 61%; with Mus musculus [12], 43.8%; with Rattus norvegicus [13], 28%; with Rattus norvegicus [14], 59%. Also, in data set [5], the LD50 at 24 h was more than 1000 mg/kg. Moreover, the Tlag in [1] worked out at 16.79 min.

As for `C(=C\c1nc2ccccc2n1CN1CCOCC1)/c1ccccc1`, the Activity with Rattus norvegicus [2] came out at 52%; in the data set on Rattus norvegicus [3], 70%; with Rattus norvegicus [4], 74%; in the data set with Mus musculus [6], 27.45%; in the data set with Mus musculus [7], 20.58%; in the data set with Rattus norvegicus [8] it was 59%. Moreover, the median lethal dose (LD50) at 24 h in [5] was found to be 200 mg/kg. Moreover, in data set [1], the Tlag is listed as 7.33 min.

With `CC(=O)Nc1ccc(O)cc1` [ACETAMINOPHEN], the Activity in the data set with Mus musculus [10] is recorded as 47.76%. Besides, in [1], the Tlag is recorded as 1.55 min.

`c1ccc2[nH]cnc2c1` [BENZIMIDAZOLE]: the Tlag in data set [1] is given as 18.81 min.

On to `O=C(O)Cc1ccccc1Nc1c(Cl)cccc1Cl` [DICLOFENAC], for which the Activity is given as 48% in the data set with Rattus norvegicus [15], 64% in the data set with Rattus norvegicus [16], 65% in the data set on Rattus norvegicus [17] and 65% in the data set with Rattus norvegicus [18]. In data set [1], the Tlag is on record as 3.36 min.

For the origin of these results see ChEMBL document CHEMBL1137677, “Synthesis, pharmacological screening, quantum chemical and in vitro permeability studies of N-Mannich bases of benzimidazoles through bovine cornea” (Eur J Med Chem, 2009).
